SIRT5 block: inhibitors of human sirtuin-5 desuccinylase. Q9NXA8. Purified SirT5, succinyl-peptide AMC, trypsin-coupled fluorescence. inhibition, % at 15 µM. 1.1% of 330,000 active. AID 652115; in the data active means inhibition above about 15%; inconclusive means no clear call, values can overlap the other calls
Target sequence (Q9NXA8 whole entry, looked up): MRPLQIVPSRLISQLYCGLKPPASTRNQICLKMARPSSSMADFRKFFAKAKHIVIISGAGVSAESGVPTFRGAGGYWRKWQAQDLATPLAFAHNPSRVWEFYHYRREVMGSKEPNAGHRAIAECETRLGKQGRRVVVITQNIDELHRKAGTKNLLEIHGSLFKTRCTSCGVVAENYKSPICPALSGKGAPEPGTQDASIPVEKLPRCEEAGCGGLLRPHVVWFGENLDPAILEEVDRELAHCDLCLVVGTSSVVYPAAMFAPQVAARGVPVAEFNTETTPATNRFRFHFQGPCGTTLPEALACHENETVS
E-sel inducer: induces E-selectin expression in human endothelial cells. AID 686992. HUVEC E-selectin immunofluorescence imaging; normalized: neutral wells 0, TNF-alpha wells 100. 0.37% of 260,000 active. activation, % at 7.58 µM. P16581;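 active means mean E-selectin-positive cell signal at least 10% of the positive control, reached in at least 60% of replicates, without over 20% cell loss; inconclusive means no rule given, readout overlaps actives, possibly toxicity-flagged; inactive means the rest, including those meeting only one limit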
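Assay system: HUVEC, human umbilical vein endothelial cells / Amount: 3,000 HUVEC/well / Controls: TNF-alpha positive control, DMSO neutral control / Compound dosing: single concentration / Medium: EGM-2 over gelatin coat / Evaluation: percent E-selectin-positive cells / Signal: immunofluorescence imaging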
DENV2 CPE: protects cells from dengue virus 2 cytopathic effect | AID 651640 | 1.7% of 350,000 active | DENV2-infected cells, cytopathic effect rescue, plate reader | CPE inhibition, % at 9.99 µM; in the data active means CPE inhibition above about 20%, passing the limit was not always enough; inconclusive means no clear call, values can overlap the other calls; tested in BHK-21 cells;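 further: 0% = median of neutral control wells and 100% = median of positive control wells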
Starred values were filed as active, the others as inactive; ? = inconclusive; · = not tested or not shown. In the library only some 2.8% were active in any assay of this set; here they are far more common.

SMILES	SIRT5 block	E-sel inducer	DENV2 CPE
C/C(=N/NC(=O)CNC(=O)CCc1ccccc1)c1ccc(Cl)c(Cl)c1	16*	0	2
Cc1cc(C)cc(NC(=O)Cn2nnc(C(=O)NCc3ccc(F)cc3)c2N)c1	16*	·	4
C[C@@H]1CN([C@@H](C)CO)C(=O)c2cc(C#CCN(C)C)cnc2O[C@@H]1CN(C)C(=O)Nc1ccccc1F	3	0	1
Cc1ccccc1-c1cnc2c(c1)C(=O)N([C@@H](C)CO)C[C@@H](C)[C@H](CN(C)Cc1cccnc1)O2	-1	0	-6
C[C@@H]1CN([C@@H](C)CO)C(=O)Cc2cc(NC(=O)Nc3cccc4ccccc34)ccc2O[C@H]1CN(C)Cc1ccncc1	2	·	-2
O=C(CCN1C(=O)S/C(=C\c2ccc(Cl)cc2)C1=O)Nc1ccc(C(=O)O)cc1	-4	-1	?
Cc1ccc(S(=O)(=O)Nc2ccc3c(c2)C(=O)N([C@@H](C)CO)C[C@H](C)[C@H](CN(C)S(=O)(=O)c2ccccc2)OCCCC[C@H](C)O3)cc1	9	0	-2
Cc1cc(C)cc(NC(=O)CSc2nc(N)c(NC(=O)c3ccc(Br)o3)c(=O)[nH]2)c1	0	0	-9
Cc1cc(C(=O)Nc2ccc3c(c2)C(=O)N(C)[C@H]2CC[C@@H](CC(=O)N[C@@H](C)c4ccccc4)O[C@H]2CO3)no1	-1	0	97*
C[C@@H]1CN([C@@H](C)CO)C(=O)c2cc(NS(=O)(=O)c3cccs3)ccc2O[C@H]1CN(C)S(C)(=O)=O	0	4	?
C[C@H](CO)N1C[C@H](C)[C@H](CN(C)C(=O)Nc2ccc(F)cc2)Oc2ccc(NC(=O)Nc3ccc(F)cc3)cc2CC1=O	3	0	-7
CC(C)NC(=O)N1[C@H](CO)[C@H]2c3ccccc3N(C(=O)Nc3ccccc3)C[C@H]21	-1	0	21*
C=CCC[C@@H](Cc1ccc(F)cc1)C(=O)OC[C@@H]1CCCN1C(=O)[C@H](CC=C)CC(=O)N[C@H](CO)Cc1ccccc1	·	0	20*
C[C@H](CO)N1C[C@H](C)[C@@H](CN(C)C(=O)C2CCC2)Oc2ncc(C#Cc3cccc(F)c3)cc2C1=O	2	1	3
CC(C)(C)C(=O)c1c(N)[nH]c(C(=O)c2ccccc2)c1-c1ccc(Br)cc1	20*	0	-2
COc1ccc(S(=O)(=O)Nc2ccc3c(c2)C(=O)N([C@H](C)CO)C[C@@H](C)[C@H](CN(C)S(=O)(=O)c2ccc(OC)cc2)OCCCC[C@@H](C)O3)cc1	·	0	-3
C[C@@H]1CN([C@H](C)CO)C(=O)c2cc(NS(=O)(=O)c3cn(C)cn3)ccc2O[C@H]1CN(C)Cc1ccncc1	-1	92*	-3
C/C=C/c1ccc2c(c1)O[C@@H](CN(C)CC1CC1)[C@@H](C)CN([C@H](C)CO)S2(=O)=O	·	-1	·
CC(=O)Nc1ccc(NC(=O)COc2ccc(Br)cc2C)cc1	15*	·	13
O=C(c1ccccc1)C(O)(Cc1ccccc1)c1ccccc1 (stereo not drawn)	-2	0	36*
C[C@@H]1CN([C@H](C)CO)C(=O)c2cccc(NC(=O)c3nc4ccccc4s3)c2O[C@@H]1CN(C)Cc1ccc(C(F)(F)F)cc1	25*	-1	-3
C[C@H]1CN([C@@H](C)CO)C(=O)c2cccc(NC(=O)CCCCCC(=O)Nc3ccccc3N)c2O[C@@H]1CN(C)S(C)(=O)=O	7	·	-7
COc1ccc(NC(=O)Nc2ccc3c(c2)[C@@H]2C[C@H](CC(=O)NC4CCCCC4)O[C@H](CO)[C@@H]2O3)cc1	-2	1	4
CCCC(=O)Nc1ccc2c(c1)C(=O)N(C)C[C@H](OC)[C@@H](C)CN(S(=O)(=O)c1cn(C)cn1)[C@H](C)CO2	-1	0	4
CC(C)NC(=O)N(C)C[C@H]1OCCCC[C@@H](C)Oc2ccc(NC(=O)Nc3ccc(F)cc3)cc2C(=O)N([C@H](C)CO)C[C@@H]1C	-2	1	1
SMILES	SIRT5 block	E-sel inducer	DENV2 CPE
C[C@@H](NC(=O)C[C@H]1C=C[C@H](NC(=O)C2CC2)[C@@H](CO)O1)c1ccccc1	17*	0	2
CCc1nc2ccc(C(=O)N3CCCC(C(N)=O)C3)cn2c1N(C=O)CC (stereo not drawn)	2	2	27*
O=C(NCC[C@@H]1CC[C@@H](NC(=O)c2ccc3c(c2)OCO3)[C@H](CO)O1)Nc1ccc(Cl)cc1	4	-1	-1
C[C@H](CO)N1C[C@H](C)[C@H](CN(C)Cc2ccncc2)Oc2ccc(NC(=O)CCCCCC(=O)Nc3ccccc3N)cc2C1=O	·	·	-7
CCCC#Cc1cnc2c(c1)C(=O)N([C@@H](C)CO)C[C@H](C)[C@@H](CN(C)C(=O)c1cccc(F)c1)O2	14	0	2
CO[C@@H]1CN(C)C(=O)c2ccc(NC(=O)NC(C)C)cc2OC[C@@H](C)N(CCC(F)(F)F)C[C@@H]1C	7	0	33*
CCC(=O)N1CCC2(CC1)CN(S(=O)(=O)c1ccccc1)[C@H](CO)c1[nH]c3cc(OC)ccc3c12	6	0	-4
C/C=C/c1ccc2c(c1)O[C@H](CN(C)C(=O)c1cccc(F)c1)[C@@H](C)CN([C@H](C)CO)S2(=O)=O	3	0	-5
COc1cccc(C#Cc2ccc([C@H]3[C@H]4CN(C(C)=O)CC(=O)N4[C@H]3CO)cc2)c1	0	0	0
N#Cc1cccc(-c2ccc3c(c2)[C@H]2[C@H](CCN2S(=O)(=O)c2ccccc2F)[C@@H](CO)N3)c1	5	-1	8
CN1C(=O)c2cc(NC(=O)Nc3ccccc3F)ccc2OC[C@H]2O[C@H](CC(=O)NCc3ccc(-c4ccccc4)cc3)CC[C@@H]21	11	0	?
CNC[C@H]1Oc2ccc(NC(=O)C3CCCCC3)cc2CC(=O)N([C@H](C)CO)C[C@H]1C	0	0	-2
Nc1nc2c(ncn2[C@@H]2O[C@H](CNCc3ccc(F)c(N4CCOCC4)c3)[C@@H](O)[C@H]2O)c(=O)[nH]1	-2	·	26*
N#C[C@H]1[C@H](c2ccccc2C2=CCCCC2)[C@H](CO)N1C(=O)C1CCOCC1	17*	0	2
CN1C(=O)c2cc(NC(=O)Nc3ccccc3F)ccc2OC[C@H]2O[C@@H](CC(=O)NCc3ccc(-c4ccccc4)cc3)CC[C@H]21	1	0	48*
CNC[C@@H]1OCCCC[C@H](C)Oc2ccc(NC(=O)Nc3c(C)noc3C)cc2C(=O)N([C@H](C)CO)C[C@@H]1C	·	1	·
Cc1noc(C)c1NC(=O)Nc1ccc2c(c1)CC(=O)N([C@H](C)CO)C[C@@H](C)[C@H](CN(C)C(=O)Nc1c(C)noc1C)O2	1	0	-10
CCC(=O)N1C[C@H]2[C@@H](c3ccccc31)[C@@H](CO)N2C(=O)Nc1ccccc1	9	0	?
COc1ccccc1S(=O)(=O)N(C)C[C@H]1Oc2cc(C#CCC(C)C)ccc2S(=O)(=O)N([C@@H](C)CO)C[C@H]1C	-1	·	-4
CCCC(=O)N1CCC2(CC1)CN(C(=O)Nc1ccc(F)cc1)[C@H](CO)c1c2c2ccc(OC)cc2n1C	·	0	?
O=C(NC1CCC1)[C@@H]1[C@@H](CO)[C@@H]2Cn3c(ccc(-c4ccccc4)c3=O)[C@H]1N2	-31	0	1
C[C@@H]1CN([C@H](C)CO)S(=O)(=O)c2ccc(C3=CCCCC3)cc2O[C@H]1CN(C)C(=O)c1ccc(F)cc1	14	0	-9
C[C@@H]1CN([C@H](C)CO)C(=O)c2cc(C#Cc3ccccc3F)cnc2O[C@H]1CN(C)C(=O)C1CCC1	-3	1	4
CN1c2ccc(Br)cc2[C@H]2[C@H](CCN2C(=O)c2cccc(F)c2)[C@@H]1CO	1	0	·
O=C(Cc1nnc(NC(=O)Nc2ccc(Cl)cc2)s1)NCc1ccccc1	38*	·	5
